For two molecules, inhibition, IC50 and Ratio IC50 results are on record in ChEMBL document CHEMBL1765045, “Fine-tuning the selectivity of aldosterone synthase inhibitors: structure-activity and structure-selectivity insights from studies of heteroaryl substituted 1,2,5,6-tetrahydropyrrolo[3,2,1-ij]quinolin-4-one derivatives” (J Med Chem, 2011).

In data set [1] the target is T1, CYP2C19 (Homo sapiens, UniProt P33261). Description: Inhibition of human CYP2C19 expressed in baculovirus-infected insect microsomes at 10 uM. The data set is classed as ADME, Microsome. In short, it runs like this: (§1)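 Recombinant human CYP1A2, 2B6, 2C9, 2C19, 2D6 or 3A4 in baculovirus-infected insect microsomes (Supersomes), run per manufacturer's protocol. Inhibitor at 1 and 10 μM; percent inhibition is the mean of two experiments.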

Data set [2] addresses T2, CYP17 (Homo sapiens, UniProt P05093).
T2 sequence (P05093 whole entry): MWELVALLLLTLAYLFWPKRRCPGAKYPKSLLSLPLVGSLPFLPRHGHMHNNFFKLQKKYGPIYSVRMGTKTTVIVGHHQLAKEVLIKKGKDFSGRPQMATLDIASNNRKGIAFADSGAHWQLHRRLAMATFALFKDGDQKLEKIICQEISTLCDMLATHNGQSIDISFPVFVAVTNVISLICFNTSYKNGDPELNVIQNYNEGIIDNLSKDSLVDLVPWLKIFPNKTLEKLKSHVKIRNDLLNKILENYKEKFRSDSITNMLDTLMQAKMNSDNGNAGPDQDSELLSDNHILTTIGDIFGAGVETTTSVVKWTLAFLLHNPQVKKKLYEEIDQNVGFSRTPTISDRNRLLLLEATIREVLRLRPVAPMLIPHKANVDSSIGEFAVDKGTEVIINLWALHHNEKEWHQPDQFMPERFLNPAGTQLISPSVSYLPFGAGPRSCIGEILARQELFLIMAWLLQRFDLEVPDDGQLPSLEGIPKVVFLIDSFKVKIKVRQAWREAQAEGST
Description: Inhibition of human CYP17 expressed in Escherichia coli using progesterone substrate at 2 uM. Particulars: recombinant human CYP17 expressed in Escherichia coli, probe progesterone. A digest of the protocol: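 50000g sediment of E. coli homogenate recombinantly expressing human CYP17. Progesterone substrate at 25 μM, inhibitor tested at 2 μM.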

The target in data set [3] is T3, Cytochrome P450 11B1, mitochondrial (Homo sapiens, UniProt P15538).
T3 sequence (P15538 whole entry): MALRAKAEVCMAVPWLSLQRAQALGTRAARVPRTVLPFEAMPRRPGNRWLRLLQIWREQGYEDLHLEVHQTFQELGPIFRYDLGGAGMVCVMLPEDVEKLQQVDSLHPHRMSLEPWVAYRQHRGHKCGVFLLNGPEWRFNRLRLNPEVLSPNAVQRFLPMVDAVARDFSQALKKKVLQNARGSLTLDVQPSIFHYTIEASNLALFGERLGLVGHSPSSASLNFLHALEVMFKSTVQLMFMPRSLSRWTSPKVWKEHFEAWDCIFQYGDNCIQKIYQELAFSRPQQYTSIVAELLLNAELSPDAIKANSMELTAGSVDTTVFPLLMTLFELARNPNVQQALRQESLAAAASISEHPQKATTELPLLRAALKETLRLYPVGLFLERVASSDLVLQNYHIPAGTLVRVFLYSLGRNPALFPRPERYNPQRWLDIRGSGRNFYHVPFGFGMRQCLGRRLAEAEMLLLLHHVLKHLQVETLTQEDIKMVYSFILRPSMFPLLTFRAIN
In words: Inhibition of human CYP11B1 expressed in hamster V79 MZh cells assessed as conversion of [4-14C]-11-deoxycorticosterone substrate by HPTLC assay. The data set is classed as cell-based. A digest of the protocol: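 V79 MZh hamster fibroblasts stably expressing human CYP11B1 or CYP11B2 incubated with [4-14C]-11-deoxycorticosterone, 100 nM, plus inhibitor at ≥3 concentrations. Reaction stopped with ethyl acetate, steroids extracted into the organic phase, and substrate conversion quantified by HPTLC with phosphoimaging. IC50 is the mean of at least three experiments.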

Data set [4] concerns the target T4, CYP1A2 (Homo sapiens, UniProt P05177).
T4 sequence (P05177 whole entry): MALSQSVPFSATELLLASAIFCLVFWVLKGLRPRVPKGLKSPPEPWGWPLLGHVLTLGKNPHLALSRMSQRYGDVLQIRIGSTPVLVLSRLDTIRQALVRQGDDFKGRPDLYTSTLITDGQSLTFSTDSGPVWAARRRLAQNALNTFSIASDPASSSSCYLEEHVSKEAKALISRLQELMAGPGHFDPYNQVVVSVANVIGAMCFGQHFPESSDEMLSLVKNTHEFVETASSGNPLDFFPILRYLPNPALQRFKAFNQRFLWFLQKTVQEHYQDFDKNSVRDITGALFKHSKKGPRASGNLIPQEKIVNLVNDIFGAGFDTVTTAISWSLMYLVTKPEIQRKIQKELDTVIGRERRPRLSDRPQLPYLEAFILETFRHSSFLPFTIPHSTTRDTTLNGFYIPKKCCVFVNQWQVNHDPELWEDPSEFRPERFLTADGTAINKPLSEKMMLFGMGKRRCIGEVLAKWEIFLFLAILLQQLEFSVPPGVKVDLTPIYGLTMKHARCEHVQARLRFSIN
In words: Inhibition of human CYP1A2 expressed in baculovirus-infected insect microsomes at 1 uM. It counts as ADME, Microsome. A digest of the protocol:
as §1

Data set [5] deals with T5, Cytochrome P450 11B2, mitochondrial (Homo sapiens, UniProt P19099).
T5 sequence (P19099 whole entry): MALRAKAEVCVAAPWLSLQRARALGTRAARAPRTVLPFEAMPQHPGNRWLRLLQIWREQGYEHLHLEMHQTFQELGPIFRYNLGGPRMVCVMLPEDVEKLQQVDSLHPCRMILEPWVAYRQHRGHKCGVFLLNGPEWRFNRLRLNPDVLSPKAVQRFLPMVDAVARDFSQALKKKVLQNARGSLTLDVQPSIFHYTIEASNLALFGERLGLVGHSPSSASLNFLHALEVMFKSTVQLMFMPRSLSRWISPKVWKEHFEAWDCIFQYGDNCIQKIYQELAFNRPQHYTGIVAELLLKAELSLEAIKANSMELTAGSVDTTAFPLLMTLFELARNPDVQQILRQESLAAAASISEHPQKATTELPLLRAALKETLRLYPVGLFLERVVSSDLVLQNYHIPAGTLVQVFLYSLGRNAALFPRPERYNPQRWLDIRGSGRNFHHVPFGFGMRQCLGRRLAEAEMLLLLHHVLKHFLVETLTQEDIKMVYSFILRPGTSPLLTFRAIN
Description: Inhibition of human CYP11B2 expressed in hamster V79 MZh cells assessed as conversion of [4-14C]-11-deoxycorticosterone substrate at 500 nM by HPTLC assay. The data set is classed as cell-based. Particulars: V79MZh. A digest of the protocol:
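V79 MZh cells expressing human CYP11B2 given [4-14C]-11-deoxycorticosterone, 100 nM, with inhibitor at a single 500 nM concentration. Ethyl acetate extraction, then HPTLC/phosphoimager readout of conversion. Percent inhibition is the mean of at least three experiments.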

Data set [6] concerns the target T6, CYP2C9 (Homo sapiens, UniProt P11712). Description: Inhibition of human CYP2C9 expressed in baculovirus-infected insect microsomes at 10 uM. The data set is classed as ADME, Microsome. In short, it runs like this: as §1
Data set [7] deals with T6, CYP2C9. Description: Inhibition of human CYP2C9 expressed in baculovirus-infected insect microsomes at 1 uM. The data set is classed as ADME, Microsome. In short, it runs like this:
as §1

Data set [8] deals with T1, CYP2C19. In words: Inhibition of human CYP2C19 expressed in baculovirus-infected insect microsomes at 1 uM. It counts as ADME, Microsome. A digest of the protocol:
as §1

For data set [9], the target named is T4, CYP1A2. In words: Inhibition of human CYP1A2 expressed in baculovirus-infected insect microsomes at 10 uM. It counts as ADME, Microsome. In short, it runs like this:
as §1

The species entered for data set [10] is Homo sapiens. In words: Selectivity ratio of IC50 for human CYP11B1 to IC50 for human CYP11B2. In short, it runs like this: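 Ratio of IC50 values from V79 MZh cell assays for human CYP11B1 and CYP11B2, IC50 CYP11B1/IC50 CYP11B2. Both assays used [4-14C]-11-deoxycorticosterone, 100 nM, inhibitor at ≥3 concentrations and HPTLC/phosphoimager readout of conversion.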

The target of data set [11] is T5, Cytochrome P450 11B2, mitochondrial. Description: Inhibition of human CYP11B2 expressed in hamster V79 MZh cells assessed as conversion of [4-14C]-11-deoxycorticosterone substrate by HPTLC assay. It counts as cell-based. A digest of the protocol: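 Hamster V79 MZh fibroblasts expressing human CYP11B2 incubated with [4-14C]-11-deoxycorticosterone (100 nM) and inhibitor at ≥3 concentrations; reaction stopped with ethyl acetate, steroids extracted after shaking and centrifugation (10000g, 2 min). Substrate conversion read by HPTLC with phosphoimaging.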

Data set [12] concerns the target T7, CYP3A4 (Homo sapiens, UniProt P08684). Description: Inhibition of human CYP3A4 expressed in baculovirus-infected insect microsomes at 1 uM. The data set is classed as ADME, Microsome. A digest of the protocol:
as §1

In data set [13] the target is T7, CYP3A4. In words: Inhibition of human CYP3A4 expressed in baculovirus-infected insect microsomes at 10 uM. The data set is classed as ADME, Microsome. A digest of the protocol:
as §1

T7 sequence (P08684 whole entry): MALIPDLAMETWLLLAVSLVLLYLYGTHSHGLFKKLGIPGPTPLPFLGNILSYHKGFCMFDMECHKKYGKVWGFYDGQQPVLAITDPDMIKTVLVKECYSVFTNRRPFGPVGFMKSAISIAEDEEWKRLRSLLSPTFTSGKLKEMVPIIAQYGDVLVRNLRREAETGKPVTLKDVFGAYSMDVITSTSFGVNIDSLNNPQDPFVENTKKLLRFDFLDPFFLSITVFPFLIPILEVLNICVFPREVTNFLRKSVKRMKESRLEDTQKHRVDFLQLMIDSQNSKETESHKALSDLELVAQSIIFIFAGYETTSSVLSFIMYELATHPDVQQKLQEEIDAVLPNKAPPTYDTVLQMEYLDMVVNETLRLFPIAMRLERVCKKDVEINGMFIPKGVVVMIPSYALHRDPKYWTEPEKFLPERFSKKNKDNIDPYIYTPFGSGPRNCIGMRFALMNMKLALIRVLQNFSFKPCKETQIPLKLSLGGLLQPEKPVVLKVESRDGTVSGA
T1 sequence (P33261 whole entry): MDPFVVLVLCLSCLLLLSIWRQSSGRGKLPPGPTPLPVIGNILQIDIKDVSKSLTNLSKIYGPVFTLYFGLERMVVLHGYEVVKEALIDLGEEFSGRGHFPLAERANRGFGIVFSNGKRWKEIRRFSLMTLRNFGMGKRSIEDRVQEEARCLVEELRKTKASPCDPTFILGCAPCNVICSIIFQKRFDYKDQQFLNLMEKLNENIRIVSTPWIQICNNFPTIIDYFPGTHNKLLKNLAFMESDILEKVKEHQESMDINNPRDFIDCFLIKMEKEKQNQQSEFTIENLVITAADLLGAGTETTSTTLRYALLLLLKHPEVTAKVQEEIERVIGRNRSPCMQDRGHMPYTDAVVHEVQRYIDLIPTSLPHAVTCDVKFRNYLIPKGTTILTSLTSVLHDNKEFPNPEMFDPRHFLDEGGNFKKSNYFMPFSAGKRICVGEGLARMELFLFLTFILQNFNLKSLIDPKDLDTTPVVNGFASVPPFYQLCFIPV
T6 sequence (P11712 whole entry): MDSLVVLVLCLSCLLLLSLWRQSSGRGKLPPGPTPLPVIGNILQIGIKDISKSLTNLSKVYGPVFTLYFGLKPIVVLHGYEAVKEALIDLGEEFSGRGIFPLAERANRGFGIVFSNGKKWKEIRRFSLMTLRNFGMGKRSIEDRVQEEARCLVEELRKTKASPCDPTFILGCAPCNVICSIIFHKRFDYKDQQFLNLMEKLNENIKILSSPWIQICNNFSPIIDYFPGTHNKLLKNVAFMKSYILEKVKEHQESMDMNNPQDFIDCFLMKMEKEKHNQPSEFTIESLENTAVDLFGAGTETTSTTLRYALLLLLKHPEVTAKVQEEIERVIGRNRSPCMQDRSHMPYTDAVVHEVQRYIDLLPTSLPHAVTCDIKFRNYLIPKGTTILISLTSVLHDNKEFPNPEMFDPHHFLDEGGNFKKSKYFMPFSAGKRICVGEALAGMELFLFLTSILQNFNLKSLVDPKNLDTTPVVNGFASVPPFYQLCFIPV

What is called inhibition is the relative decrease from the control value, in per cent. One may read the IC50 as the concentration needed to halve the response being measured. On to `O=C1CCc2cc(-c3cncc4ccccc34)cc3c2N1CCC3`, for which the inhibition at 10 µM in [1] is 96%; in [6] it was 97%; in data set [9] it was 63%; in data set [13] it was under 5%. The inhibition at 2 µM in data set [2] amounted to 5%. The results for the IC50 in [3] and in [11] were 34 nM and 0.2 nM, respectively. Further, the inhibition at 1 µM in data set [4] is 24%; in data set [7], 73%; in [8], 67%; in [12], under 5%. Moreover, the inhibition at 0.5 µM in data set [5] is 95%. In addition, the Ratio IC50 in [10] was found to be 170.

In the case of `COc1cncc(-c2cc3c4c(c2)CCC(=O)N4CCC3)c1`, the inhibition at 10 µM in [1] amounted to 61%; in data set [6], 63%; in [9], 87%; in [13], 24%. For the same molecule, the inhibition at 2 µM in data set [2] was under 5%. The IC50 in [3] was 545 nM; in data set [11], 0.9 nM. In addition, the inhibition at 1 µM in data set [4] stood at 47%; in data set [7], 34%; in [8], 11%; in [12] it was 12%. Moreover, the inhibition at 0.5 µM in data set [5] was determined as 95%.
